Publication PMC5362268 (Cell, 2017)
Residues, ends and D or L forms follow the SMILES beside them. *: point of attachment. Cbz = O=C(OCc1ccccc1)*

What was measured:
DLD-1 cells = experiment: Pan-RAS siRNA knockdown and viability; format: cell-based, human; settings: si-panRAS vs non-targeting siRNA, 24 h, CellTiter-Glo
Outline: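 DLD-1 cells reverse-transfected in 6-well plates with siRNA pools against HRAS, KRAS and NRAS, or a non-targeting pool. Cells then re-suspended in serum-free RPMI and seeded at 10,000 cells/well in 384-well plates overnight. Dilution series added from 10× stocks in serum-free Opti-mem; 24 h incubation; viability by CellTiter-Glo.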

[1] = tested on: BRAF^V600E-CAAX-expressing MEF cells; experiment: Viability assay in mouse embryo fibroblasts; format: cell-based; settings: compared with Kras^lox/lox MEFs

| SMILES | effect of combined HRAS, NRAS and KRAS knockdown on compound lethality (DLD-1 cells) | sensitivity of BRAF^V600E-CAAX-expressing cells [1] |
| --- | --- | --- |
| CC(C)C[C@@H](C=O)NC(=O)[C@H](CC(C)C)NC(=O)[C@H](CC(C)C)NC(=O)OCc1ccccc1 [MG132, reference compound] (Cbz-Leu-Leu-Leu-aldehyde) | did not sensitize | – |
| CCCS(=O)(=O)Nc1ccc(F)c(C(=O)c2c[nH]c3ncc(-c4ccc(Cl)cc4)cc23)c1F [vemurafenib, reference compound] | – | more sensitive |
